Broadly, the IC50 is the midpoint of a concentration-inhibition curve. One may read the Ki as the dissociation constant of the complex between target and ligand, obtained from inhibition or displacement. Read a low Ki as tighter binding.

Where only a bound is given, the exact number is not on record here.

Data on 28 compounds can be found in ChEMBL document CHEMBL2390916, “Low molecular weight dual inhibitors of factor Xa and fibrinogen binding to GPIIb/IIIa with highly overlapped pharmacophores” (Eur J Med Chem, 2013).

For test [1], the target named is Integrin alpha-IIb/beta-3 (Homo sapiens, UniProt P05106+P08514). The test is described as follows: Displacement of biotinylated fibrinogen from human glycoprotein 2b/3a receptor after 2 hrs by chemiluminescence assay. In kind it is protein-complex assay. The gist of the method:
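Solid-phase competitive binding: purified human GPIIb/IIIa coated overnight at 4 °C in Tris buffer pH 7.4 with 1 mM Ca2+, Mg2+, Mn2+; blocked with 1% BSA. Serially diluted inhibitor plus biotinylated human fibrinogen, 2 h rt; peroxidase anti-biotin antibody 1 h, chemiluminescent read.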

A further test concerns the target Trypsin (Homo sapiens, UniProt P07477+P07478+P35030). The test is described as follows: Inhibition of trypsin (unknown origin) using S-2222 as substrate incubated for 15 mins prior to substrate addition measured every 10 secs by spectrophotometric analysis. Type of test: protein assay. The gist of the method: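 Trypsin at 0.5 nkat/mL final with S-2222 at 50 and 100 µM final. Inhibitor 0.5–100 µM, diluted from 10 mM DMSO stocks, preincubated 15 min at 25 °C with enzyme in HBSA buffer before substrate; absorbance at 405 nm every 10 s. Triplicate at three inhibitor and two substrate levels; Ki from initial rates (Cheng–Prusoff), averaged.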

The next test has as its target Prothrombin (Homo sapiens, UniProt P00734). The test is described as follows: Inhibition of thrombin (unknown origin) using S-2238 as substrate incubated for 15 mins prior to substrate addition measured every 10 secs by spectrophotometric analysis.
For the next test, the target named is Coagulation factor X (Homo sapiens, UniProt P00742). The test is described as follows: Inhibition of F10a (unknown origin) using S-2222 as substrate incubated for 15 mins prior to substrate addition measured every 10 secs by spectrophotometric analysis. In a few lines:
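Inhibitor 0.5–100 µM (from 10 mM DMSO stocks) preincubated with enzyme in HBSA buffer 15 min, 25 °C; A405 read every 10 s. Triplicate, three inhibitor × two substrate concentrations; Ki from initial linear rates via Cheng–Prusoff, averaged.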

Chain of Coagulation factor X (P00742 41-179 limits assumed): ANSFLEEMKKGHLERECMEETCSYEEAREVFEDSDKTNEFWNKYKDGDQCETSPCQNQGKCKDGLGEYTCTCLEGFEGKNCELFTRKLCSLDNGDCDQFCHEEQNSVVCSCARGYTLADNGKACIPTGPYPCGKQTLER
Chain of Coagulation factor X (P00742 235-488 limits assumed): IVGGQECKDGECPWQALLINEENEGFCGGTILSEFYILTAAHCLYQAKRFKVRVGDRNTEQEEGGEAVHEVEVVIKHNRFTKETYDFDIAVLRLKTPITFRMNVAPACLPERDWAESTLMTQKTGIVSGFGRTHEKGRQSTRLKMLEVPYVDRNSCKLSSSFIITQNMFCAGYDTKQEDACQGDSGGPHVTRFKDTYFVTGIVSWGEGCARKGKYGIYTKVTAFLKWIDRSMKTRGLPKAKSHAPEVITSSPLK
Chain of Integrin alpha-IIb/beta-3 (P05106 27-788 limits assumed): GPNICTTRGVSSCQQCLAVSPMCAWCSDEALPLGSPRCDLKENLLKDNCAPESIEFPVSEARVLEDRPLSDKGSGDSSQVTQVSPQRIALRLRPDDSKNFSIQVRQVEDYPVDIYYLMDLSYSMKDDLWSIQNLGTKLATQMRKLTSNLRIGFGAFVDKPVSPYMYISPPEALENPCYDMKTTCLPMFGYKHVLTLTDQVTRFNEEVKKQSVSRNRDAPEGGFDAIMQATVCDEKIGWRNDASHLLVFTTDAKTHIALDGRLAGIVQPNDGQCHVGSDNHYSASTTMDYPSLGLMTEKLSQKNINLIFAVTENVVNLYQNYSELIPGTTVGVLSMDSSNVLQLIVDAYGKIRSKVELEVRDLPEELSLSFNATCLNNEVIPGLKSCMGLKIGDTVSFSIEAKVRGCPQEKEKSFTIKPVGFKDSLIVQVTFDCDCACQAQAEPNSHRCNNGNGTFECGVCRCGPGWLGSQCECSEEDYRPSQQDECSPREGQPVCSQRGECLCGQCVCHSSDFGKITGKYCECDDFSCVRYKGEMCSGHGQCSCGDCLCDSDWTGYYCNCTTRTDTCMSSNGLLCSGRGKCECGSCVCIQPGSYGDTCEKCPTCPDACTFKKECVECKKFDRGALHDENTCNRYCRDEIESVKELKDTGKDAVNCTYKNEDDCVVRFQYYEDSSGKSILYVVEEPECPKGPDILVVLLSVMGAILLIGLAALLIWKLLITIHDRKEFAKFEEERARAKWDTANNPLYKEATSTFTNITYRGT
Chain of Integrin alpha-IIb/beta-3 (P08514 32-887 limits assumed): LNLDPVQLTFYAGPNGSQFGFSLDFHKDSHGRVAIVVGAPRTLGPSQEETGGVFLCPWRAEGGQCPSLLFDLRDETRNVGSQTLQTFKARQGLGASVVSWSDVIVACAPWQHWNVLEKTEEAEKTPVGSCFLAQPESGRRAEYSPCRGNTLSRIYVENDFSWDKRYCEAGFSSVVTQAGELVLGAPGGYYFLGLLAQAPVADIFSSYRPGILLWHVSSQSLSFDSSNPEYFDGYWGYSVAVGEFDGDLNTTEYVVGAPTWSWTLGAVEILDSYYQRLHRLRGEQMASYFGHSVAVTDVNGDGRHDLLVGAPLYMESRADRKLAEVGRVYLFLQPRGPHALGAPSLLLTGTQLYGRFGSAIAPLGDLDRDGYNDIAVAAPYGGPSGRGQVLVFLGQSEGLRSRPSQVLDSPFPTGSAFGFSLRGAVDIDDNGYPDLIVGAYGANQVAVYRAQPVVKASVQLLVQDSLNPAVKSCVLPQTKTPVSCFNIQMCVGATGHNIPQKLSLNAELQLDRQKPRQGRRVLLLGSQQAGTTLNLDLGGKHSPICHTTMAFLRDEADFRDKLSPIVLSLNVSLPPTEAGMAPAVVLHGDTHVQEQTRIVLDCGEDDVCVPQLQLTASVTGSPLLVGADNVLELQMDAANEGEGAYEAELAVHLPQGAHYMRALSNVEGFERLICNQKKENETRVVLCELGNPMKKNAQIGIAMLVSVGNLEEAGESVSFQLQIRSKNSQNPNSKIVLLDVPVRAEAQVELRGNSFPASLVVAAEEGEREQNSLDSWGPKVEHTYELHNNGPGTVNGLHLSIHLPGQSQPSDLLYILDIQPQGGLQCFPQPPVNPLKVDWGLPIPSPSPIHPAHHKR
Chain of Integrin alpha-IIb/beta-3 (P08514 891-1039 limits assumed): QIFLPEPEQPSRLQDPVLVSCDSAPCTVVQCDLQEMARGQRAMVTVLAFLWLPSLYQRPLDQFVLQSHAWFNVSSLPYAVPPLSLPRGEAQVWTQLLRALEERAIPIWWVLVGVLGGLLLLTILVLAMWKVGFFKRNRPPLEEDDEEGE

For the compound `O=C(NC[C@@H]1CN(c2ccc(N3CCC(C(=O)O)CC3)cc2)C(=O)O1)c1ccc(Cl)s1`, the IC50 in test [1] is more than 300 µM.
Same read-out and setting: to `O=C(NC[C@H]1CN(c2ccc(N3CCC(C(=O)O)CC3)cc2)C(=O)O1)c1ccc(Cl)s1` belongs more than 300 µM.
Consider `CCOC(=O)C1CCN(c2ccc(N3C[C@H](CNC(=O)c4cnc(N)s4)OC3=O)cc2)CC1.O=C(O)C(F)(F)F`, for which the Ki at Trypsin is more than 100 µM; at Prothrombin, more than 100 µM; on Coagulation factor X it was 54.4 µM. For the same compound, the IC50 in test [1] is more than 300 µM.
As for `Nc1ncc(C(=O)NC[C@H]2CN(c3ccc(N4CCC(C(=O)O)CC4)cc3)C(=O)O2)s1.O=C(O)C(F)(F)F`, the Ki at Trypsin was more than 100 µM; on Prothrombin, more than 100 µM; on Coagulation factor X, 48.8 µM. Also, in test [1], the IC50 is 78.4 µM.
For `CCOC(=O)C1CCN(c2ccc(N3C[C@@H](CNC(=O)c4cnc(N)s4)OC3=O)cc2)CC1.O=C(O)C(F)(F)F`, the values for the Ki on Trypsin, on Prothrombin and at Coagulation factor X were more than 100 µM, more than 100 µM and 111 µM, respectively. This compound also registered an IC50 in test [1] of more than 300 µM.
With `Nc1ncc(C(=O)NC[C@@H]2CN(c3ccc(N4CCC(C(=O)O)CC4)cc3)C(=O)O2)s1.O=C(O)C(F)(F)F`, the Ki was more than 100 µM at Trypsin, more than 100 µM at Prothrombin and 88.2 µM at Coagulation factor X. Moreover, in test [1], the IC50 was 16.8 µM.
With `CCOC(=O)C1CCCN(c2ccc(N3C[C@H](CNC(=O)c4cnc(N)s4)OC3=O)cc2)C1.O=C(O)C(F)(F)F` (stereo partly specified), the inhibition constant Ki was more than 100 µM at Trypsin, more than 100 µM at Prothrombin and 49.3 µM on Coagulation factor X. The compound further displayed an IC50 in test [1] of more than 300 µM.
For the compound `Nc1ncc(C(=O)NC[C@H]2CN(c3ccc(N4CCCC(C(=O)O)C4)cc3)C(=O)O2)s1.O=C(O)C(F)(F)F` (stereo partly specified), the Ki on Trypsin was more than 100 µM; on Prothrombin, more than 100 µM; at Coagulation factor X, 47.5 µM. Moreover, the IC50 in test [1] is more than 300 µM.
With `CCOC(=O)C1CCCCN1c1ccc(N2C[C@H](CNC(=O)c3cnc(N)s3)OC2=O)cc1.O=C(O)C(F)(F)F` (stereo partly specified), the values for the Ki on Trypsin, on Prothrombin and on Coagulation factor X were more than 100 µM, more than 100 µM and 28.7 µM, respectively. For the same compound, the IC50 in test [1] was more than 300 µM.
For the compound `CCOC(=O)C1CCN(c2ccc(N3C[C@H](CNC(=O)c4cnc(N)s4)OC3=O)cc2)C(=O)C1.O=C(O)C(F)(F)F` (stereo partly specified), the values for the Ki on Trypsin, on Prothrombin and on Coagulation factor X were more than 100 µM, more than 100 µM and 38.2 µM, respectively. Also, in test [1], the IC50 is more than 300 µM.
`CCOC(=O)C1(C)CCCN(c2ccc(N3C[C@H](CNC(=O)c4cnc(N)s4)OC3=O)cc2)C1=O.O=C(O)C(F)(F)F` (stereo partly specified): the Ki at Trypsin was more than 100 µM; at Prothrombin, more than 100 µM; on Coagulation factor X, 55.6 µM. Moreover, in test [1], the IC50 was more than 300 µM.
As for `CC1(C(=O)O)CCCN(c2ccc(N3C[C@H](CNC(=O)c4cnc(N)s4)OC3=O)cc2)C1=O.O=C(O)C(F)(F)F` (stereo partly specified), the Ki was more than 100 µM at Trypsin, more than 100 µM at Prothrombin and 11.2 µM at Coagulation factor X. Further, the IC50 in test [1] is more than 300 µM.
For the compound `O=C(NC[C@H]1CN(c2ccc(N3CCC(C(=O)O)CC3)cc2)C(=O)O1)c1ccc(-c2noc(=O)[nH]2)cc1`, the Ki on Trypsin, on Prothrombin and at Coagulation factor X was more than 100 µM in each case. Further, in test [1], the IC50 came to 16 µM.
Regarding `O=C(NC[C@@H]1CN(c2ccc(N3CCC(C(=O)O)CC3)cc2)C(=O)O1)c1ccc(-c2noc(=O)[nH]2)cc1`, the Ki on Trypsin, at Prothrombin and on Coagulation factor X was more than 100 µM each time. For the same compound, the 50% inhibitory concentration (IC50) in test [1] was determined as 0.87 µM.
Take `O=C(O)C1CCN(c2ccc(N3C[C@H](CNCc4ccc(-c5noc(=O)[nH]5)cc4)OC3=O)cc2)CC1`: the Ki on Trypsin, on Prothrombin and on Coagulation factor X was more than 100 µM in each case. Further, the IC50 in test [1] was determined as 0.89 µM.
Regarding `O=C(O)C1CCN(c2ccc(N3C[C@@H](CNCc4ccc(-c5noc(=O)[nH]5)cc4)OC3=O)cc2)CC1`, the Ki was more than 100 µM on Trypsin, more than 100 µM on Prothrombin and 94.8 µM on Coagulation factor X. Further, the IC50 in test [1] is 0.26 µM.
As for `CC(=O)O.CCOC(=O)C1CCN(c2ccc(N3C[C@H](CNC(=O)c4ccc(C(=N)N)cc4)OC3=O)cc2)CC1`, the inhibitory constant (Ki) at Trypsin is 5.65 µM; on Prothrombin it was more than 100 µM; on Coagulation factor X it was more than 100 µM. In test [1], the IC50 stood at 14 µM.
For `CC(=O)O.CCOC(=O)C1CCN(c2ccc(N3C[C@@H](CNC(=O)c4ccc(C(=N)N)cc4)OC3=O)cc2)CC1`, the Ki at Trypsin was 3.06 µM; on Prothrombin, more than 100 µM; on Coagulation factor X it was more than 100 µM. For the same compound, the IC50 in test [1] was determined as 96 µM.
With `CC(=O)O.CCOC(=O)C1CCN(c2ccc(N3C[C@H](CNCc4ccc(C(=N)N)cc4)OC3=O)cc2)CC1`, the values for the inhibition constant Ki at Trypsin, at Prothrombin and at Coagulation factor X were 2.17 µM, more than 100 µM and 34.3 µM, respectively. The same compound yielded an IC50 in test [1] of 55 µM.
As to `CC(=O)O.CCOC(=O)C1CCN(c2ccc(N3C[C@@H](CNCc4ccc(C(=N)N)cc4)OC3=O)cc2)CC1`, the Ki was 6.59 µM on Trypsin, more than 100 µM on Prothrombin and 25.6 µM at Coagulation factor X. This compound displayed an IC50 in test [1] of 35 µM.
For the compound `CC(=O)O.N=C(N)c1ccc(C(=O)NC[C@H]2CN(c3ccc(N4CCC(C(=O)O)CC4)cc3)C(=O)O2)cc1`, the Ki is 8.95 µM on Trypsin, more than 100 µM on Prothrombin and 43 µM on Coagulation factor X. This compound yielded an IC50 in test [1] of 12 µM.
For `CC(=O)O.N=C(N)c1ccc(C(=O)NC[C@@H]2CN(c3ccc(N4CCC(C(=O)O)CC4)cc3)C(=O)O2)cc1` the same measures were 3.79 µM, more than 100 µM, 62.9 µM and 4.7 µM.
For `CC(=O)O.N=C(N)c1ccc(CNC[C@H]2CN(c3ccc(N4CCC(C(=O)O)CC4)cc3)C(=O)O2)cc1` the same measures were 17.8 µM, 53 µM, 54.1 µM and 2.2 µM.
`CCOC(=O)C1CCN(c2ccc(N3C[C@H](CNC(=O)c4ccc(Cl)c(N)c4)OC3=O)cc2)CC1`: the Ki at Trypsin is more than 100 µM; at Prothrombin, more than 100 µM; on Coagulation factor X it was 10.8 µM. Besides, the IC50 in test [1] is more than 300 µM.
For the compound `CCOC(=O)C1CCN(c2ccc(N3C[C@@H](CNC(=O)c4ccc(Cl)c(N)c4)OC3=O)cc2)CC1`, the Ki at Trypsin was more than 100 µM; at Prothrombin, more than 100 µM; on Coagulation factor X, 82.3 µM. Also, the IC50 in test [1] was more than 300 µM.
In the case of `Nc1cc(C(=O)NC[C@H]2CN(c3ccc(N4CCC(C(=O)O)CC4)cc3)C(=O)O2)ccc1Cl`, the Ki at Trypsin is more than 100 µM; at Prothrombin, more than 100 µM; on Coagulation factor X, 37 µM. The same compound returned an IC50 in test [1] of 25.8 µM.
`Nc1cc(C(=O)NC[C@@H]2CN(c3ccc(N4CCC(C(=O)O)CC4)cc3)C(=O)O2)ccc1Cl`: the Ki at Trypsin is more than 100 µM; on Prothrombin it was more than 100 µM; at Coagulation factor X, 57.7 µM. In addition, the IC50 in test [1] turned out to be 12.8 µM.
`O=C(NC[C@H]1CN(c2ccc(N3CCC(C(=O)O)CC3)cc2)C(=O)O1)c1ccc(Cl)c(-c2noc(=O)[nH]2)c1`: the results for the inhibition constant Ki on Trypsin, on Prothrombin and on Coagulation factor X were more than 100 µM, more than 100 µM and 89.7 µM, respectively. Moreover, the IC50 in test [1] turned out to be 15.3 µM.
